A word on the Tmax: it is the time from dosing to the highest level. The half-life is the time in which the quantity being followed falls by half.

This is an account of results in ChEMBL document CHEMBL4229344 (Eur J Med Chem, 2018).

For data set [1], the target named is RAC-gamma serine/threonine-protein kinase (Homo sapiens) (UniProt Q9Y243). The data set is described as follows: Binding affinity to wild-type human partial length AKT3 expressed in bacterial expression system assessed as residual binding level at 1 uM by Kinomescan method relative to control. In a few lines:
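Kinome-wide competition binding screen against a panel of 468 purified kinases/mutants, with the test compound at a single concentration of 1 μM. Read-out is the relative binding activity of each kinase in the presence of compound.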

Data set [2] addresses Calcium/calmodulin-dependent protein kinase type 1B (Homo sapiens) (UniProt Q6P2M8). The data set is described as follows: Binding affinity to wild-type human partial length CAMK1B (W9 to A311 residues) expressed in mammalian expression system assessed as residual binding level at 1 uM by Kinomescan method relative to control.
For data set [3], the target named is Cyclin-dependent kinase 4 (Homo sapiens) (UniProt P11802). Briefly: Binding affinity to wild-type human full length CDK4 (M1 to E303 residues) expressed in mammalian expression system assessed as residual binding level at 1 uM by Kinomescan method relative to control. In a few lines: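 Single-concentration (1 μM) competition-binding screen run by KINOMEscan against a panel of 468 purified kinases and mutants. The read-out is the relative binding activity of the test compound to each kinase.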
Chain of Cyclin-dependent kinase 4 (Homo sapiens) (P11802 whole entry, the tested form may be a part): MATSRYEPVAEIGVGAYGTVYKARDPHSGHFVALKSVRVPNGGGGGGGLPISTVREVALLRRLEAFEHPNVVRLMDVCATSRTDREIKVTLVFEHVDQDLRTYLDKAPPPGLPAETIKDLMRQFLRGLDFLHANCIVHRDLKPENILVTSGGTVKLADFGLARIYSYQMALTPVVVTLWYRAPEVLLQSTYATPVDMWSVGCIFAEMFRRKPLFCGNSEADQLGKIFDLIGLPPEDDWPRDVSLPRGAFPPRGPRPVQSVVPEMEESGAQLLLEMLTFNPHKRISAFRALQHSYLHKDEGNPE

Data set [4] deals with Death-associated protein kinase 2 (Homo sapiens) (UniProt Q9UIK4). Briefly: Binding affinity to wild-type human full length DAPK2 (M1 to S370 residues) expressed in bacterial expression system assessed as residual binding level at 1 uM by Kinomescan method relative to control. In a few lines: (§1)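 KINOMEscan competition binding against 468 purified kinases/mutants, test compound at 1 µM; residual binding relative to control.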
Chain of Death-associated protein kinase 2 (Homo sapiens) (Q9UIK4 whole entry, looked up, the tested form may be a part): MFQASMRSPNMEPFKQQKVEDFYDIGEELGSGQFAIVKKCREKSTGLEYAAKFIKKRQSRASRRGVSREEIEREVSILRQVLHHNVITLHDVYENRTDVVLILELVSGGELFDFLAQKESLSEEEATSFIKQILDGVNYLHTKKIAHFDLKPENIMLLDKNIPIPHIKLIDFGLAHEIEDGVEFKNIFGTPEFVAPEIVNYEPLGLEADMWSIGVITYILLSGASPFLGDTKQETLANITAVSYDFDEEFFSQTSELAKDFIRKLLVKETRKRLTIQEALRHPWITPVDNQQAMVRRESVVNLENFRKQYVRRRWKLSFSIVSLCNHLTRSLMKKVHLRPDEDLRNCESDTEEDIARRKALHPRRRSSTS

In data set [5] the target is Epidermal growth factor receptor (Homo sapiens) (UniProt P00533). Briefly: Binding affinity to human partial length EGFR L747-T751del/Sins mutant expressed in bacterial expression system assessed as residual binding level at 1 uM by Kinomescan method relative to control. In a few lines:
(§2)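 Kinome-wide single-concentration binding screen (KINOMEscan) at 1 μM against a panel of 468 purified kinases and mutants. Read-out is relative binding of each kinase compared with control. Selectivity across the panel was summarised as an S(10) score.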

The test system of data set [6] is Epidermal growth factor receptor (Homo sapiens), P00533 [L858R]. The data set is described as follows: Binding affinity to human partial length EGFR L858R mutant (R669 to V1011 residues) expressed in bacterial expression system assessed as residual binding level at 1 uM by Kinomescan method relative to control. The gist of the method:
as §2

Data set [7] deals with Mitogen-activated protein kinase kinase kinase 1 (Homo sapiens) (UniProt Q13233). The data set is described as follows: Binding affinity to wild-type human partial length MAP3K1 (L1202 to W1512 residues) expressed in mammalian expression system assessed as residual binding level at 1 uM by Kinomescan method relative to control.
Chain of Mitogen-activated protein kinase kinase kinase 1 (Homo sapiens) (Q13233 whole entry, the tested form may be a part): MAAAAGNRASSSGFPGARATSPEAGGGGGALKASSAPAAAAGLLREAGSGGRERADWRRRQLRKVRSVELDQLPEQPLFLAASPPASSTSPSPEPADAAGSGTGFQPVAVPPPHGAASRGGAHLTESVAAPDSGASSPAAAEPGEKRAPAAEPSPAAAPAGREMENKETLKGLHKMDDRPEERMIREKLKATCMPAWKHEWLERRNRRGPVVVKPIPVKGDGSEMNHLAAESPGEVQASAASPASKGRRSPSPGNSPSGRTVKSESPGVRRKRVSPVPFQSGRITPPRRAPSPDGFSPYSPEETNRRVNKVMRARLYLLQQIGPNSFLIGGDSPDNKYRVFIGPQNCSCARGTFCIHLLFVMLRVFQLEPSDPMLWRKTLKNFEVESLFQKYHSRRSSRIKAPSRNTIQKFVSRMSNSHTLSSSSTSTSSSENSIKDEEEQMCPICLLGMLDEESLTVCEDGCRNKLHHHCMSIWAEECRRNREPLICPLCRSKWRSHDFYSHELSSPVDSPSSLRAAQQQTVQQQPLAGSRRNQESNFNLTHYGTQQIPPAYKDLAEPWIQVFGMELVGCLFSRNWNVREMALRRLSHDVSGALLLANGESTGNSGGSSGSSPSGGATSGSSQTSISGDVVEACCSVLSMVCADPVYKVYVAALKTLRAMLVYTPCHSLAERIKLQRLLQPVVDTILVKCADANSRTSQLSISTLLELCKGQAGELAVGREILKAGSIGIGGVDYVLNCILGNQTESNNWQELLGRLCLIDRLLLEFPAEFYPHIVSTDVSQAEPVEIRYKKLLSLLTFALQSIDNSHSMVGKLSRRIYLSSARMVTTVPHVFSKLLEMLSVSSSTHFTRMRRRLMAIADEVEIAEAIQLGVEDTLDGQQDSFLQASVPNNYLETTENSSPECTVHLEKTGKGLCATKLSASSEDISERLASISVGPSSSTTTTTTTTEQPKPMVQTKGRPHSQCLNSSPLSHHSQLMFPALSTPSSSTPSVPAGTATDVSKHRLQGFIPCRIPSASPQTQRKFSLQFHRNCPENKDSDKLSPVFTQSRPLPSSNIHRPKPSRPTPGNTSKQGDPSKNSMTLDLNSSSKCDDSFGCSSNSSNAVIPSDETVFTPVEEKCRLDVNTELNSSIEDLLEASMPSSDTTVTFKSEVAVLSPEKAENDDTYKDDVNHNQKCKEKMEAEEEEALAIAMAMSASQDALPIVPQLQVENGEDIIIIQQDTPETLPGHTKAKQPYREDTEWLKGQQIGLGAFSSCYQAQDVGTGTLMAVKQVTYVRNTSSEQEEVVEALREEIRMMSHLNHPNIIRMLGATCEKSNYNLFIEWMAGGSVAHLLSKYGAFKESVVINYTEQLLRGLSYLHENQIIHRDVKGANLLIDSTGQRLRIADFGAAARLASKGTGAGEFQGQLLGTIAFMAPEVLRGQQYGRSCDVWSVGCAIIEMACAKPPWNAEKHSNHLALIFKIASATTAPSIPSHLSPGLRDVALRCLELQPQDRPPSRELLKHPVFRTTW
Data set [8] has as its target 3-phosphoinositide-dependent protein kinase 1 (Homo sapiens) (UniProt O15530). The data set is described as follows: Binding affinity to wild-type human full length PDPK1 (M1 to Q556 residues) expressed in bacterial expression system assessed as residual binding level at 1 uM by Kinomescan method relative to control. The gist of the method: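 Single-concentration KINOMEscan (DiscoverX) binding screen at 1 μM against a panel of 468 purified kinases and mutants. The read-out is binding relative to control.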

The target in data set [9] is Serine/threonine-protein kinase RIO3 (Homo sapiens) (UniProt O14730). Briefly: Binding affinity to wild-type human full length RIOK3 (M1 to E519 residues) expressed in bacterial expression system assessed as residual binding level at 1 uM by Kinomescan method relative to control. The gist of the method: as §1
Chain of Serine/threonine-protein kinase RIO3 (Homo sapiens) (O14730 whole entry, the tested form may be a part): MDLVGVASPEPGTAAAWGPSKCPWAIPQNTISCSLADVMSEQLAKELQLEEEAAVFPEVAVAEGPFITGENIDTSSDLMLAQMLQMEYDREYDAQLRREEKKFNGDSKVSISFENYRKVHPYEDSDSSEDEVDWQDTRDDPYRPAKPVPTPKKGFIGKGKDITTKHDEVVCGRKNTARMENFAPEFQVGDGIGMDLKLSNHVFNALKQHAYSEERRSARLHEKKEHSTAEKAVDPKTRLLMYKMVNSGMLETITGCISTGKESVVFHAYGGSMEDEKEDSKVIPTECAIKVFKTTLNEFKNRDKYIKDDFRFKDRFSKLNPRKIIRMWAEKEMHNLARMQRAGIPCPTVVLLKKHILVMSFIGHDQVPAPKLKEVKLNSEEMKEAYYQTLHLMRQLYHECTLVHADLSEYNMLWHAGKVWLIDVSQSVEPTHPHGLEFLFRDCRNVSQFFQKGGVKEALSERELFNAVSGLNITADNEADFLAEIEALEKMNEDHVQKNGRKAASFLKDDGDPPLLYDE
Data set [10] addresses Ribosomal protein S6 kinase alpha-4 (Homo sapiens) (UniProt O75676). The data set is described as follows: Binding affinity to wild-type human partial length N-terminal RPS6KA4 kinase domain 1 expressed in bacterial expression system assessed as residual binding level at 1 uM by Kinomescan method relative to control.
Data set [11] is described as follows: Tmax in Sprague-Dawley rat at 1 mg/kg, iv. Type of data set: ADME, organism-based. To be noted: in vivo. In a few lines: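 Male Sprague-Dawley rats, 6–8 weeks old and fasted overnight, dosed IV at 1 mg/kg or PO at 10 mg/kg. Formulation was 5% DMSO/40% PEG400/55% saline (1 mg/mL). Jugular blood collected on heparin from 1 min to 8 h (IV) or 5 min to 24 h (PO). Plasma separated by centrifugation at 2–8 °C and stored at −80 °C.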

Data set [12] can be described thus: Half life in Sprague-Dawley rat at 10 mg/kg, po. The class given is ADME, organism-based. To be noted: in vivo.

Chain of 3-phosphoinositide-dependent protein kinase 1 (Homo sapiens) (O15530 whole entry, the tested form may be a part): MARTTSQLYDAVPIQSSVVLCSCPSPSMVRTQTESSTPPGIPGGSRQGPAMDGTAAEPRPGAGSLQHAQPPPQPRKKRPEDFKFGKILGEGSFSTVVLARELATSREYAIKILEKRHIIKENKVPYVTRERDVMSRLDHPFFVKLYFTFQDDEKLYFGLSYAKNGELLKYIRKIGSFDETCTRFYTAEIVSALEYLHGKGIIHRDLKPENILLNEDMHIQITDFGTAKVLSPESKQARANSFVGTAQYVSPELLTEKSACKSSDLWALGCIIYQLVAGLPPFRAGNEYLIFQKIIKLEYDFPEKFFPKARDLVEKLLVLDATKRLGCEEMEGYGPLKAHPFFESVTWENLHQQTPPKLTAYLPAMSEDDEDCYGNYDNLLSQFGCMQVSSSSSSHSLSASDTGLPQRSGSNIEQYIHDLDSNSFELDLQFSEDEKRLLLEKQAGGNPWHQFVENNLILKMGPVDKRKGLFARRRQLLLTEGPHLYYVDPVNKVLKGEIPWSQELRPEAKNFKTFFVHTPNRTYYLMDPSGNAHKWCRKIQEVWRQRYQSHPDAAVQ
Chain of Ribosomal protein S6 kinase alpha-4 (Homo sapiens) (O75676 whole entry, looked up, the tested form may be a part): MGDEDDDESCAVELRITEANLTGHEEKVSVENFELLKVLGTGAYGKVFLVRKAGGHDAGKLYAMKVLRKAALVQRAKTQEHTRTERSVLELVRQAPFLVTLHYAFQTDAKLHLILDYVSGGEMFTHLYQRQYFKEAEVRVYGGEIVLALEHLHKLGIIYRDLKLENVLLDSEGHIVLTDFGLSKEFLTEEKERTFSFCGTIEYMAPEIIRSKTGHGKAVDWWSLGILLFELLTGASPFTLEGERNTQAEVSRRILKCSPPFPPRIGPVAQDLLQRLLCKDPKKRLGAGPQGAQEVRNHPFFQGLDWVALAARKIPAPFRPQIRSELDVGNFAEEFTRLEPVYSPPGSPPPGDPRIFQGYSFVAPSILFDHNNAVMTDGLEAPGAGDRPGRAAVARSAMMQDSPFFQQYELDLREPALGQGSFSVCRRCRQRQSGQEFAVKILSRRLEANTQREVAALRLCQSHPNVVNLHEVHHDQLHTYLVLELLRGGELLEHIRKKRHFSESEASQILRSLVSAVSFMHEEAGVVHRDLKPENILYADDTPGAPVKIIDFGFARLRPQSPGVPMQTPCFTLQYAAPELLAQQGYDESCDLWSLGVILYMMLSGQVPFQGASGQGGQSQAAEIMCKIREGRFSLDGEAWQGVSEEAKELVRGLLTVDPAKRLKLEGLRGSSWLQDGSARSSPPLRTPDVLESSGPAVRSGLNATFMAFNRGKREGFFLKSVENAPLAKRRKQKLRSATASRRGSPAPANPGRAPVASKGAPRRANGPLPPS
Chain of Calcium/calmodulin-dependent protein kinase type 1B (Homo sapiens) (Q6P2M8 whole entry, the tested form may be a part): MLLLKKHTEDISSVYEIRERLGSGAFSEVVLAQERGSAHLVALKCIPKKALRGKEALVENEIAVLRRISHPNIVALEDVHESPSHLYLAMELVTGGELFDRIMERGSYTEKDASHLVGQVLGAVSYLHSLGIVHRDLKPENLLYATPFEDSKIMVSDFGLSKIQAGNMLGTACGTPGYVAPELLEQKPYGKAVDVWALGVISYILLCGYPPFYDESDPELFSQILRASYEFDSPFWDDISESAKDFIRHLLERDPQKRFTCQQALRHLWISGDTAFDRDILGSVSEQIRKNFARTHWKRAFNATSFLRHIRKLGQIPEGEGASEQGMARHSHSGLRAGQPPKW
Chain of RAC-gamma serine/threonine-protein kinase (Homo sapiens) (Q9Y243 whole entry): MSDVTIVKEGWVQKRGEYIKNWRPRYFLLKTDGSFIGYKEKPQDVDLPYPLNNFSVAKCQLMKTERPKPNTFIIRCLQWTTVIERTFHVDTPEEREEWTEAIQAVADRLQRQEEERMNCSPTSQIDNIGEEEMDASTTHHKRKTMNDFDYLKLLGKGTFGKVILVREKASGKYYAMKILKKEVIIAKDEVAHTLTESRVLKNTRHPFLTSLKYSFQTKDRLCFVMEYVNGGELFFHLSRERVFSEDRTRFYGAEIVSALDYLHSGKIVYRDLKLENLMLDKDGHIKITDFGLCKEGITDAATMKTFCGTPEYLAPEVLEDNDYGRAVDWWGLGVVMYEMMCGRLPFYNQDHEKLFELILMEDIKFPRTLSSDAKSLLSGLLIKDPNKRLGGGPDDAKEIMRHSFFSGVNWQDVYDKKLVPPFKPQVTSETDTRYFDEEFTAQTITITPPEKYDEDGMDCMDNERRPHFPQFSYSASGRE

As for `Cc1ccc(NC(=O)c2ccc(CN(CCN(C)C)C(=O)c3cccnc3)cc2)cc1Nc1nccc(-c2cccnc2)n1`, the Activity in [1] was found to be 92%; in [2], 90%; in data set [3], 100%; in data set [4] it was 94%; in data set [5], 100%; in [6], 100%. For the same compound, the Activity came to 88% in data set [7], 100% in data set [8], 69% in data set [9] and 82% in data set [10]. Also, the Tmax in data set [11] stood at 1.02 min. In addition, in data set [12], the half-life is 2.03 h.
